# GRK2 aptamer HTS – blocks RNA aptamer binding to human GRK2. bead flow cytometry, FAM-aptamer displacement from GRK2. inhibition of aptamer binding, % at 10 µM. AID 488847. 330,000 compounds, 0.59% hits;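 active means inhibition of aptamer binding above 40%, roughly 3 SD of noise, on plates passing a quality check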;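 further: median bead fluorescence of bound FAM aptamer so fluorescent compounds give negative values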
# SENP1 FRET inh – inhibitors of human SENP1 SUMO protease catalytic domain. Q9P0U3. recombinant SENP1 catalytic domain, CyPet-SUMO1-YPet FRET cleavage. inhibition, % at 10 µM. 360,000 compounds, 0.21% hits. AID 624204;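 active means inhibition at least 30% at 10 µM, raw YFP signal under a set limit, fluorescence ratio 0.5 to 1.5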;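 further: 0% = enzyme with DMSO and 100% = no enzyme wells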
#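 Test system: human SENP1 catalytic domain; medium: Tris pH 8 buffer plus EDTA, NaCl, BME, BSA, NP40, catalase; incubation: 50 min reaction at room temperature; technique: FRET, CFP and YFP emission; controls: no-enzyme low control and enzyme-plus-DMSO high control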
# NadD inh – NadD (S. aureus) enzyme inhibition; purified NadD enzyme, colorimetric absorbance read-out; inhibition, % at 20 µM; 360,000 compounds, 0.78% hits; AID 602399; in the data active means inhibition above about 26%
# ABHD5-PLIN5 inh – blocks binding of human ABHD5 to perilipin-5. Q00G26+Q8WTS1. Split G. princeps luciferase complementation, luminescence, 4 h. inhibition, % at 4 µM. 360,000 compounds, 0.78% hits;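 active means inhibition above the mean inhibition across every tested compound plus 3 SD, cut at about 22% in these data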;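 further: 0% = DMSO only wells and the 100% control is not disclosed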
# Target sequence (Q00G26 whole entry, looked up): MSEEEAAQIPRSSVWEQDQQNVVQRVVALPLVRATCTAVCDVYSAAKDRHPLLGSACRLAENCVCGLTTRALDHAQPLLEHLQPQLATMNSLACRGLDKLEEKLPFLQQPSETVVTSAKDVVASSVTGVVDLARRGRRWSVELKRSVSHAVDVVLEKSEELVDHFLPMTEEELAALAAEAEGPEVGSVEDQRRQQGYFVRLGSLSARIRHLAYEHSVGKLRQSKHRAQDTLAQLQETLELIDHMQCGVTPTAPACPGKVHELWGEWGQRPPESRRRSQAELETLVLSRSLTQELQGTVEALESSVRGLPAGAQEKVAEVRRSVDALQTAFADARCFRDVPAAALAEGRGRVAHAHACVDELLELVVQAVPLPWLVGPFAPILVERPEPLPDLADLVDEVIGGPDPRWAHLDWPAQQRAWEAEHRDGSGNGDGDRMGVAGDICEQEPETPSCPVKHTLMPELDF
# Target sequence (Q8WTS1 whole entry, looked up): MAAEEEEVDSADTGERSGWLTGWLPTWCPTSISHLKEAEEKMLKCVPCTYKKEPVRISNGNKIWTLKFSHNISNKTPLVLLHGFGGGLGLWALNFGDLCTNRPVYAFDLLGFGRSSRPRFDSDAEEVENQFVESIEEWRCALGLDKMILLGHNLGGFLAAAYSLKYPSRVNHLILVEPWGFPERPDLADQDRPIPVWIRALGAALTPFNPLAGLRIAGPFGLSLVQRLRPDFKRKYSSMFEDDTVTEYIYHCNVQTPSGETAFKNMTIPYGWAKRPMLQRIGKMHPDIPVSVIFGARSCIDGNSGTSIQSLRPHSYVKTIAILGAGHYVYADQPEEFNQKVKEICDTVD
# Beta2AR agonist – agonists of human beta-2 adrenergic receptor inducing internalization. P07550. Am2.2-beta2AR cells, FAP receptor internalization, flow cytometry. response, % (no concentration beside the values). 340,000 compounds, 0.43% hits. AID 504454;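 active means response above a set limit, near 3 SD of response in nonfluorescent compounds, cut at about 42% in these data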
# ABHD5-PLIN5 conf – ABHD5-PLIN5 interaction inhibition, confirmed | biochemical ABHD5-PLIN5 interaction, luminescence | AID 651612 | shares compounds with ABHD5-PLIN5 inh | 2,200 compounds, 67% hits | inhibition, % at 4 µM; in the data active means inhibition above about 23%;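 further: 0% = DMSO vehicle wells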
# HNF4 split-luc – active in HNF4 split-luciferase counter-screen for ABHD5-PLIN5 inhibitors; shares compounds with ABHD5-PLIN5 inh; HNF4 dimerization, luminescence, biochemical; inhibition, % at 4 µM; 2,200 compounds, 77% hits;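 active means mean inhibition across replicate wells exceeding the computed hit threshold, cut at about 13% in these data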;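 further: light from luciferase halves that rejoin when HNF4 fusion proteins dimerize; 0% = DMSO only wells and the 100% control is not given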
# * hit, by the source's call; nt = no result shown. Shown are actives, neighbours in structure and some others; about 2.5% of the full set was active somewhere.
SMILES,GRK2 aptamer HTS,SENP1 FRET inh,NadD inh,ABHD5-PLIN5 inh,Beta2AR agonist,ABHD5-PLIN5 conf,HNF4 split-luc
Cc1ccc(-c2ccc(SCC(=O)Nc3cc(C)on3)nn2)cc1,0.0,1.4,-6.0,55.1*,5.9,2.6,0.8
CCCCCCCCCCCCCCCC[n+]1ccc(/C=N/O)cc1,0.0,-0.2,19.6,30.6*,2.7,11.0,7.2
O=C(O)c1cc(-c2ccc(-c3ccc(F)cc3)o2)nc2ccccc12,4.0,-42.8,-1.2,31.5*,8.1,19.8,61.1*
CC1=NNC(=O)/C1=C\c1cn(-c2ccccc2)nc1-c1ccc(Cl)cc1,0.0,2.2,4.3,32.0*,107.5*,56.2*,91.2*
CCC(Sc1ccc(C(=O)O)cc1)C(=O)O (stereo not drawn),0.0,1.5,-6.0,3.2,6.9,nt,nt
O=c1c(-c2ccccc2)nc2ccccc2n1C(CCc1ccccc1)c1nc2ccccc2[nH]1 (stereo not drawn),nt,-4.0,nt,-4.7,nt,nt,nt
O=C(O)c1ccc(/C=C/C(=O)c2ccc3c(c2)OCCCO3)cc1,0.0,0.4,-2.2,49.0*,4.0,47.6*,43.0*
Cn1c(N=Nc2ccc(N3CCOCC3)cc2)[n+](C)c2ccccc21,nt,-0.4,-1.2,24.4*,-11.8,20.9,39.1*
CCOc1cc(Br)cc(C(c2c(C(=O)O)[nH]c3ccccc23)c2c(C(=O)O)[nH]c3ccccc23)c1O,4.0,0.3,16.6,-7.7,3.6,nt,nt
O=C1C=CC(=O)N1c1ccccc1N1C(=O)C=CC1=O,nt,3.6,3.4,30.4*,9.1,64.1*,109.4*
COc1ccc(CN(C)CC(=O)Nc2ccccc2C(=O)NC2CC2)cc1OC,1.0,-0.4,-3.9,-5.1,18.0,nt,nt
COC1=C(OC)C(=O)C(Sc2ccc3ccccc3c2)=CC1=O,nt,-4.0,14.9,81.0*,15.8,72.1*,103.8*
CCOC(=O)C1CCN(S(=O)(=O)c2ccc(CNC(=O)c3ccccc3)s2)CC1,3.0,1.7,-6.9,-1.9,4.5,nt,nt
CCOC(=O)/C=C1/SCC(=O)N1CC(=O)Nc1ccc2c(c1)CCC2,nt,-0.2,-1.1,-2.8,7.6,nt,nt
O=C(CCl)N1N=C(c2ccco2)CC1c1cccs1 (stereo not drawn),0.0,-22.9,0.8,23.6*,3.7,29.8*,20.4*
CC(NC(=O)c1cccc(S(=O)(=O)N2CCN(Cc3ccccc3)CC2)c1)c1ccc(Cl)cc1 (stereo not drawn),nt,1.2,8.0,3.8,2.7,nt,nt
COc1c(C(=O)Nc2nnc(C3CC3)s2)csc1Cl,2.0,0.8,-5.2,3.3,-10.8,nt,nt
Cc1cccc(-c2nc(=S)c3c(n2Cc2ccco2)CCCC3)c1,8.0,1.1,5.7,28.2*,5.1,6.7,10.6
C=CS(=O)(=O)c1ccc(Oc2ccc(S(=O)(=O)C=C)cc2)cc1,0.0,0.5,1.6,86.3*,42.4*,99.5*,101.9*
Cc1ccc(Cn2c(=S)[nH]c3ccc(N4CCOCC4)cc3c2=O)o1,2.0,-37.5,18.1,30.6*,25.2,42.7*,90.6*
Cc1ccc(NC(=O)c2sc3nc(C)nc(N4CCN(c5ccccn5)CC4)c3c2C)c(C)c1,2.0,2.7,11.7,-4.1,3.1,nt,nt
COc1cccc(/C=C2/CCC(CN(C)C)C2=O)c1 (stereo not drawn),nt,-0.2,4.2,58.1*,26.3,101.0*,103.5*
O=Nc1c(O)c2ccccc2c2ccccc12,23.0,-3.0,4.5,-27.8,-5.6,nt,nt
COc1ccc([C@H]2CC(=O)C=C(/C=C/Cc3ccccc3)C2)cc1,0.0,1.6,-1.1,25.7*,1.2,37.6*,32.4*
CN1C2=CC=CC=CC2=[N+](C)C12C=CC(=[N+]([O-])[O-])C=C2[N+](=O)[O-] (stereo not drawn),3.0,-6.0,2.2,16.1,9.8,nt,nt
SMILES,GRK2 aptamer HTS,SENP1 FRET inh,NadD inh,ABHD5-PLIN5 inh,Beta2AR agonist,ABHD5-PLIN5 conf,HNF4 split-luc
COc1ccc([C@H]2/C=C\CN(S(=O)(=O)c3ccc(C)cc3)[C@@H](C)C(=O)N2Cc2ccc(F)cc2)cc1,0.0,2.8,-4.2,5.3,6.5,nt,nt
COC(=O)c1ccc2nc(-c3ccco3)c(Cc3ccc(C)cc3)n2c1,nt,-7.2,10.9,39.0*,nt,18.8,42.3*
CC(C)(C)c1ccc(CC(=O)N2CCC2(C)C(=O)N2CCCCC2)cc1 (stereo not drawn),nt,1.4,1.6,4.7,nt,nt,nt
Oc1c(C(c2ccccc2)N2CCOCC2)ccc2ccccc12 (stereo not drawn),nt,1.3,18.1,39.6*,11.8,102.2*,105.9*
COc1cc(/C=C2\CC/C(=C\c3cc(OC)c(O)c(OC)c3)C2=O)cc(OC)c1O,15.0,-24.2,23.4,32.0*,11.6,39.4*,39.1*
O=C(NC1CCSc2ccccc21)c1cccc(S(=O)(=O)N2CCOCC2)c1 (stereo not drawn),0.0,2.2,-1.5,-6.7,-3.5,nt,nt
COc1cc(C2Oc3ccccc3C=C2[N+](=O)[O-])cc(OC)c1OC (stereo not drawn),nt,0.5,9.0,39.5*,30.7,94.7*,94.3*
CC(Nc1ccc(Br)cc1)C(=O)Nc1cccc(S(=O)(=O)N2CCOCC2)c1 (stereo not drawn),nt,0.7,-4.2,-2.4,3.5,nt,nt
COc1cccc(C(NC(C)=O)c2nc(-c3cccc(C(C)C)c3)cs2)c1 (stereo not drawn),nt,0.2,-2.0,-1.6,nt,nt,nt
CC(=O)C(=Cc1cccc(C#N)c1)C(=O)c1ccccc1,nt,-0.7,7.1,61.5*,nt,94.8*,86.7*
Cn1c(SCc2cccc(Br)c2)nnc1-c1ccccn1,3.0,1.1,-7.8,-4.0,-21.9,nt,nt
Cc1ccc(OCC(=O)Nc2ccc(S(=O)(=O)N3CCOCC3)cc2)c(C)c1,nt,-1.7,-8.5,7.0,1.9,nt,nt
CC1=CC(=O)C(C(C)C)=C/C1=C(\c1cc(C(C)C)c(OP(=O)(O)O)cc1C)c1ccccc1C(=O)O,7.0,0.4,3.1,-5.3,-21.4,nt,nt
CCCCN1C(=O)/C(=C/C=C2\SCCN2C)SC1=S,nt,21.5,6.4,29.8*,-53.1,25.4*,20.8*
COc1cccc(CN(C)C(=O)c2cc(S(=O)(=O)N3CCCC3)ccc2C)c1OC,0.0,0.3,-2.3,-5.0,-11.0,nt,nt
CC(=O)Cc1cc(O)c2ccccc2c1OC(=O)c1ccc(Br)cc1,0.0,0.1,-6.7,73.3*,3.4,82.9*,12.9*
O=C(C#Cc1ccccc1)c1ccco1,0.0,0.6,-11.0,38.9*,81.9*,53.6*,107.2*
O=C1Nc2ccccc2/C1=C\C(=O)c1ccccc1,0.0,6.1,-4.9,49.7*,19.9,81.5*,95.6*
O=C(/C=C/c1ccc([N+](=O)[O-])cc1)c1cccnc1,2.0,1.2,0.2,30.5*,0.4,83.3*,92.6*
COC(=O)c1ccc2c(c1)C(C)(C)C(/C=C/c1ccc(OC)c(OC)c1OC)=[N+]2C,1.0,-2.6,19.3,47.0*,57.1*,101.3*,101.1*
CCN(CC)CCN(C(=O)/C=C/c1cccs1)c1nc2ccc(F)cc2s1,0.0,-0.3,2.7,0.4,3.5,nt,nt
O=C(/C=C/c1ccc(Br)cc1)c1ccco1,4.0,-0.5,-4.5,79.2*,16.3,98.8*,98.7*

# Screening data from PubChem.
